# Measured values published in PMC10041999 (Journal of chemical information and modeling, 2022).
# Target: T1, VapC1 (Haemophilus influenzae, UniProt Q4QNL7)
# T1 sequence (Q4QNL7 1-134): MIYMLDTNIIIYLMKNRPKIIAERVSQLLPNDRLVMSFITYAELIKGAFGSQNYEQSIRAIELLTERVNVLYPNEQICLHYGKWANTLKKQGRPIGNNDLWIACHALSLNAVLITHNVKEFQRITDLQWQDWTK
# Assay: Biochemical VapC1 ribonuclease activity assay
# Design: species or system nontypeable Haemophilus influenzae
# Summary of the method: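 Purified VapC1 (296 nM final) was preincubated with test compound, aurintricarboxylic acid positive control or DMSO for 30 min at room temperature in 1X RNaseAlert reaction buffer. Custom RNA substrate (5' Cy5, 3' Iowa Black RQ quencher; 100 nM final) was then added. Fluorescence (Ex 618, Em 671 nm) was read immediately and at 75 min. Activity was taken as the change between readings. Concentration-response used eleven concentrations.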
smiles,measurement,value
Clc1ccc(C(c2ccc(Cl)cc2)n2cc[n+](C[C@@H](OCc3ccc(Cl)cc3Cl)c3ccc(Cl)cc3Cl)c2)cc1 [NCGC00015233],VapC1 inhibitor (result in words),confirmed VapC1 inhibtors
